Columns and labels:
Plasmodium berghei [1] = experiment: Antimalarial activity against Plasmodium berghei infected in Swiss Webster mouse assessed as mouse survival rate at 33 mg/kg administered once daily via oral gavage for 4 consecutive days beginning 1 hr after infection measured on day 13 post infection relative to control; assay type: functional
In short: (§1)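 P. berghei-infected erythrocytes taken from a previously infected mouse were injected intraperitoneally. Oral dosing, once daily for 4 consecutive days, began 1 h after infection, in polyethylene glycol 300/propylene glycol/water (55/25/20 by weight). Chloroquine at 30 mg/kg was the positive control, with a vehicle-only group. Percent survival was recorded daily from day 4 to day 20.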

Plasmodium berghei [2] = experiment: Antimalarial activity against Plasmodium berghei infected in Swiss Webster mouse assessed as mouse survival rate administered once daily via oral gavage for 4 consecutive days beginning 1 hr after infection measured on day 4 post infection; assay type: functional
In short: (§2)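 Mice given an intraperitoneal injection of P. berghei-infected erythrocytes taken from a previously infected animal. Oral dosing once daily for 4 consecutive days, starting 1 h after infection. Vehicle: polyethylene glycol 300/propylene glycol/water (weight ratio 55/25/20). Percent survival recorded daily from day 4 to day 20. Chloroquine 30 mg/kg and vehicle-only groups served as controls.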

Plasmodium berghei [3] = experiment: Antimalarial activity against Plasmodium berghei infected in Swiss Webster mouse assessed as mouse survival rate at 100 mg/kg administered once daily via oral gavage for 4 consecutive days beginning 1 hr after infection measured on day 13 post infection relative to control; assay type: functional; in short: as §2
Plasmodium berghei [4] = experiment: Antimalarial activity against Plasmodium berghei infected in Swiss Webster mouse assessed as mouse survival rate at 100 mg/kg administered once daily via oral gavage for 4 consecutive days beginning 1 hr after infection measured on day 4 post infection relative to control; assay type: functional; in short: as §2
Plasmodium berghei [5] = experiment: Antimalarial activity against Plasmodium berghei infected in Swiss Webster mouse assessed as mouse survival rate at 1.2 mg/kg administered once daily via oral gavage for 4 consecutive days beginning 1 hr after infection measured on day 7 post infection relative to control; assay type: functional; in short: as §2
Plasmodium berghei [6] = experiment: Antimalarial activity against Plasmodium berghei infected in Swiss Webster mouse assessed as mouse survival rate at 100 mg/kg administered once daily via oral gavage for 4 consecutive days beginning 1 hr after infection measured on day 9 post infection relative to control; assay type: functional; in short: as §2
Plasmodium falciparum [7] = experiment: Antimalarial activity against chloroquine-sensitive Plasmodium falciparum 3D7 infected in human erythrocytes assessed as reduction in [3H]-hypoxanthine incorporation preincubated for 24 hrs followed by [3H]-hypoxanthine addition measured after 24 hrs by scintillation counting method; assay type: functional, cell-based
In short: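 P. falciparum 3D7 cultures were exposed to the compound for 48 h, with atovaquone as the reference control. IC50 was taken from three replicates.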

Plasmodium berghei [8] = experiment: Antimalarial activity against Plasmodium berghei infected in Swiss Webster mouse assessed as mouse survival rate at 1.2 mg/kg administered once daily via oral gavage for 4 consecutive days beginning 1 hr after infection measured on day 6 post infection relative to control; assay type: functional; in short: as §2
Plasmodium berghei [9] = experiment: Antimalarial activity against Plasmodium berghei infected in Swiss Webster mouse assessed as mouse survival rate at 1.2 mg/kg administered once daily via oral gavage for 4 consecutive days beginning 1 hr after infection measured on day 5 post infection relative to control; assay type: functional; in short: as §2
Plasmodium berghei [10] = experiment: Antimalarial activity against Plasmodium berghei infected in Swiss Webster mouse assessed as mouse survival rate at 11 mg/kg administered once daily via oral gavage for 4 consecutive days beginning 1 hr after infection measured on day 4 post infection relative to control; assay type: functional; in short: as §1
Plasmodium berghei [11] = experiment: Antimalarial activity against Plasmodium berghei infected in Swiss Webster mouse assessed as mouse survival rate at 33 mg/kg administered once daily via oral gavage for 4 consecutive days beginning 1 hr after infection measured on day 4 post infection relative to control; assay type: functional; in short: as §1
Plasmodium berghei [12] = experiment: Antimalarial activity against Plasmodium berghei infected in Swiss Webster mouse assessed as mouse survival rate at 100 mg/kg administered once daily via oral gavage for 4 consecutive days beginning 1 hr after infection measured on day 12 post infection relative to control; assay type: functional; in short: as §2
Plasmodium berghei [13] = experiment: Antimalarial activity against Plasmodium berghei infected in Swiss Webster mouse assessed as mouse survival rate at 3.7 mg/kg administered once daily via oral gavage for 4 consecutive days beginning 1 hr after infection measured on day 5 post infection relative to control; assay type: functional; in short: as §1
Plasmodium berghei [14] = experiment: Antimalarial activity against Plasmodium berghei infected in Swiss Webster mouse assessed as mouse survival rate at 0.1 mg/kg administered once daily via oral gavage for 4 consecutive days beginning 1 hr after infection measured on day 5 post infection relative to control; assay type: functional; in short: as §2
[15] = Metabolic stability in human hepatocytes at 22 uM after 44 hrs; assay type: ADME, cell-based, Hepatocyte
Plasmodium berghei [16] = experiment: Antimalarial activity against Plasmodium berghei infected in Swiss Webster mouse assessed as mouse survival rate at 33 mg/kg administered once daily via oral gavage for 4 consecutive days beginning 1 hr after infection measured on day 12 post infection relative to control; assay type: functional; in short: as §1
Plasmodium berghei [17] = experiment: Antimalarial activity against Plasmodium berghei infected in Swiss Webster mouse assessed as mouse survival rate at 100 mg/kg administered once daily via oral gavage for 4 consecutive days beginning 1 hr after infection measured on day 10 post infection relative to control; assay type: functional; in short: as §2
Plasmodium berghei [18] = experiment: Antimalarial activity against Plasmodium berghei infected in Swiss Webster mouse assessed as mouse survival rate at 100 mg/kg administered once daily via oral gavage for 4 consecutive days beginning 1 hr after infection measured on day 11 post infection relative to control; assay type: functional; in short: as §2
Plasmodium berghei [19] = experiment: Antimalarial activity against Plasmodium berghei infected in Swiss Webster mouse assessed as mouse survival rate at 0.4 mg/kg administered once daily via oral gavage for 4 consecutive days beginning 1 hr after infection measured on day 5 post infection relative to control; assay type: functional; in short: as §2
Plasmodium berghei [20] = experiment: Antimalarial activity against Plasmodium berghei infected in Swiss Webster mouse assessed as mouse survival rate at 0.1 mg/kg administered once daily via oral gavage for 4 consecutive days beginning 1 hr after infection measured on day 7 post infection relative to control; assay type: functional; in short: as §2
Plasmodium berghei [21] = experiment: Antimalarial activity against Plasmodium berghei infected in Swiss Webster mouse assessed as mouse survival rate at 1.2 mg/kg administered once daily via oral gavage for 4 consecutive days beginning 1 hr after infection measured on day 4 post infection relative to control; assay type: functional; in short: as §2
Plasmodium berghei [22] = experiment: Antimalarial activity against Plasmodium berghei infected in Swiss Webster mouse assessed as mouse survival rate at 33 mg/kg administered once daily via oral gavage for 4 consecutive days beginning 1 hr after infection measured on day 10 post infection relative to control; assay type: functional; in short: as §1
Plasmodium berghei [23] = experiment: Antimalarial activity against Plasmodium berghei infected in Swiss Webster mouse assessed as mouse survival rate at 33 mg/kg administered once daily via oral gavage for 4 consecutive days beginning 1 hr after infection measured on day 11 post infection relative to control; assay type: functional; in short: as §1
Plasmodium berghei [24] = experiment: Antimalarial activity against Plasmodium berghei infected in Swiss Webster mouse assessed as mouse survival rate at 3.7 mg/kg administered once daily via oral gavage for 4 consecutive days beginning 1 hr after infection measured on day 6 post infection relative to control; assay type: functional; in short: as §1
Plasmodium falciparum [25] = experiment: Antimalarial activity against Plasmodium falciparum 3D7 0087/N9 infected in NOD/SCID IL2R gamma null mouse assessed as reduction in parasitemia administered once daily via oral gavage for 4 consecutive days measured on day 4 post infection; assay type: functional; conditions: 3D7 0087/N9, po, 96 h
In short: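 Human-erythrocyte-engrafted NODscidIL2Rγnull mice carrying P. falciparum Pf3D70087/N9 in peripheral blood; compound given orally once daily for four consecutive days.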

Plasmodium berghei [26] = experiment: Antimalarial activity against Plasmodium berghei infected in Swiss Webster mouse assessed as mouse survival rate at 33 mg/kg administered once daily via oral gavage for 4 consecutive days beginning 1 hr after infection measured on day 14 post infection relative to control; assay type: functional; in short: as §1
Plasmodium berghei [27] = experiment: Antimalarial activity against Plasmodium berghei infected in Swiss Webster mouse assessed as mouse survival rate at 0.1 mg/kg administered once daily via oral gavage for 4 consecutive days beginning 1 hr after infection measured on day 4 post infection relative to control; assay type: functional; in short: as §2

Cc1c(Oc2cnc(C(=O)N3CC(C)(O)C3)cn2)ccc2c1B(O)OC2
survival at 33 mg/kg (Plasmodium berghei [1]): 100% | ED90 (Plasmodium berghei [2]): 1.9 to 1.92 mg/kg | survival at 100 mg/kg (Plasmodium berghei [3]): 100% | survival at 100 mg/kg (Plasmodium berghei [4]): 100% | survival at 1.2 mg/kg (Plasmodium berghei [5]): 0% | survival at 100 mg/kg (Plasmodium berghei [6]): 100% | IC50 (Plasmodium falciparum [7]): 0.043 µM | survival at 1.2 mg/kg (Plasmodium berghei [8]): 100% | survival at 1.2 mg/kg (Plasmodium berghei [9]): 100% | survival at 11 mg/kg (Plasmodium berghei [10]): 100% | survival at 33 mg/kg (Plasmodium berghei [11]): 100% | survival at 100 mg/kg (Plasmodium berghei [12]): 100% | survival at 3.7 mg/kg (Plasmodium berghei [13]): 100% | survival at 0.1 mg/kg (Plasmodium berghei [14]): 100% | Stability [15]: Stable | survival at 33 mg/kg (Plasmodium berghei [16]): 100% | survival at 100 mg/kg (Plasmodium berghei [17]): 100% | survival at 100 mg/kg (Plasmodium berghei [18]): 100% | survival at 0.4 mg/kg (Plasmodium berghei [19]): 100% | survival at 0.1 mg/kg (Plasmodium berghei [20]): 0% | survival at 1.2 mg/kg (Plasmodium berghei [21]): 100% | survival at 33 mg/kg (Plasmodium berghei [22]): 100% | survival at 33 mg/kg (Plasmodium berghei [23]): 100% | survival at 3.7 mg/kg (Plasmodium berghei [24]): 100% | ED90 (Plasmodium falciparum [25]): 0.85 mg/kg | survival at 33 mg/kg (Plasmodium berghei [26]): 0% | survival at 0.1 mg/kg (Plasmodium berghei [27]): 100%

CCC1(O)CN(C(=O)c2cnc(Oc3ccc4c(c3C)B(O)OC4)cn2)C1
survival at 33 mg/kg (Plasmodium berghei [1]): 20% | ED90 (Plasmodium berghei [2]): 4.8 mg/kg | survival at 100 mg/kg (Plasmodium berghei [3]): 100% | survival at 100 mg/kg (Plasmodium berghei [4]): 100% | survival at 1.2 mg/kg (Plasmodium berghei [5]): 0% | survival at 100 mg/kg (Plasmodium berghei [6]): 100% | IC50 (Plasmodium falciparum [7]): 0.055 µM | survival at 1.2 mg/kg (Plasmodium berghei [8]): 100% | survival at 1.2 mg/kg (Plasmodium berghei [9]): 100% | survival at 11 mg/kg (Plasmodium berghei [10]): 100% | survival at 33 mg/kg (Plasmodium berghei [11]): 100% | survival at 100 mg/kg (Plasmodium berghei [12]): 100% | survival at 3.7 mg/kg (Plasmodium berghei [13]): 100% | survival at 0.1 mg/kg (Plasmodium berghei [14]): 100% | Stability [15]: Stable | survival at 33 mg/kg (Plasmodium berghei [16]): 20% | survival at 100 mg/kg (Plasmodium berghei [17]): 100% | survival at 100 mg/kg (Plasmodium berghei [18]): 100% | survival at 0.4 mg/kg (Plasmodium berghei [19]): 100% | survival at 0.1 mg/kg (Plasmodium berghei [20]): 0% | survival at 1.2 mg/kg (Plasmodium berghei [21]): 100% | survival at 33 mg/kg (Plasmodium berghei [22]): 20% | survival at 33 mg/kg (Plasmodium berghei [23]): 20% | survival at 3.7 mg/kg (Plasmodium berghei [24]): 100% | ED90 (Plasmodium falciparum [25]): 0.84 mg/kg | survival at 33 mg/kg (Plasmodium berghei [26]): 0% | survival at 0.1 mg/kg (Plasmodium berghei [27]): 100%

Reference: ChEMBL document CHEMBL4038305, “Benzoxaborole Antimalarial Agents. Part 5. Lead Optimization of Novel Amide Pyrazinyloxy Benzoxaboroles and Identification of a Preclinical Candidate” (J Med Chem, 2017)
